These results are taken from the array DNA melting data of Ke et al. (doi:10.1101/2024.01.08.574731).

A short description of series [1]: melting temperature; fluorescence melt of hairpins on a sequencing array, two-state fit, raised by 9.35 °C to match UV melts. To be noted: sodium 0.088 M. Summed up:
(§1)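 Melting temperature and folding enthalpy were obtained by bootstrapped two-state fitting. Fits used Cy3 fluorescence of library hairpins with annealed Cy3 and quencher oligos on a sequenced MiSeq flow cell, imaged in 50 mM Na-HEPES pH 8.0, 25 mM NaCl in 2.5 °C steps up to 60 °C and normalised to pre-quench Cy3 and control constructs. Four replicates were combined by inverse-variance weighting, and fitted temperatures were raised by 9.35 °C to match UV melts.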

Series [2] can be described thus: folding enthalpy; higher = less favourable; fluorescence melt of hairpins on a sequencing array, two-state fit. To be noted: sodium 0.088 M. Summed up:
as §1

As for GCACCCACGAAAGTGTGC (((..(((....)))))), the Tm in series [1] came to 45.4 °C. Further, the folding enthalpy in series [2] was -19 kcal/mol.
Take GGGCCCGAAAGGGAGCCC ((((((....)))..))): the Tm in series [1] was 62.3 °C. In addition, in series [2], the folding enthalpy was -23.8 kcal/mol.
For GGGGCCGAAAGGCATCCC ((((((....)))..))), in series [1], the Tm is 54.9 °C. In addition, the folding enthalpy in series [2] is -13.9 kcal/mol.
For GAAACGAAAGTTTC (((((....))))), in that order: 53.4 °C and -29.1 kcal/mol.
The corresponding values for GTAGAGGGAAACCTTTAC (((.(((....))).))) are 31 °C and -28.7 kcal/mol.
On to GATCAGGACCTGATC ((((((...)))))), for which the Tm in series [1] stood at 49.6 °C. In series [2], the folding enthalpy was -40.4 kcal/mol.
The corresponding values for GAATCGGGAAACCAATTC ((((.((....)).)))) are 28.4 °C and -16.3 kcal/mol.
For GGTATAGGAAACTATGCC ((.((((....)))).)), in that order: 43.2 °C and -33.1 kcal/mol.
For GCGTCGCGAAAGCTTCGC (((..((....))..))), in that order: 53.5 °C and -19.7 kcal/mol.
Take GGCGACGGAAACGTCACC ((.((((....)))).)): in series [1], the Tm is 54.7 °C. The folding enthalpy in series [2] was -33.5 kcal/mol.
Turning to GGAGCCGAAAGGCGTTCC ((((((....)))..))), the Tm in series [1] was 40 °C. For the same sequence, the folding enthalpy in series [2] is -10.1 kcal/mol.
In the case of GCTTTGGGAAACCAAAAC (.(((((....))))).), the Tm in series [1] amounted to 31.3 °C. The folding enthalpy in series [2] is -19.8 kcal/mol.
As for GCAATAGGAAACTATTGC (((((((....))))))), the Tm in series [1] came to 56 °C. The folding enthalpy in series [2] is -45.8 kcal/mol.
For GAGAAACGAAAGTTCTC (((.(((....)))))), in that order: 40.9 °C and -24.4 kcal/mol.
GTAAGGCGAAAGCCATAC (((.(((....))).))): the Tm in series [1] came to 44.8 °C. For the same sequence, the folding enthalpy in series [2] was -15.3 kcal/mol.
The corresponding values for GATCATCATAATGATC ((((((....)))))) are 47.1 °C and -36.3 kcal/mol.
For GGCGTCGAAAGACACGCC ((((((....)))..))), in that order: 55 °C and -32 kcal/mol.
The corresponding values for GGCTCAGGAAACCAAGCC ((((..(....)..)))) are 35.3 °C and -31.6 kcal/mol.
On to GATCGCACGAAAGTGATC (((..(((....)))))), for which, in series [1], the Tm stood at 36.4 °C. Besides, the folding enthalpy in series [2] was -16.3 kcal/mol.
For GCTACGGGAAACCGTGGC ((.((((....)))).)), the Tm in series [1] is 56.7 °C. For the same sequence, the folding enthalpy in series [2] was -38.2 kcal/mol.
As to GAGGGTGCGAAAGCACTC (((..(((....)))))), the Tm in series [1] is 41.1 °C. Also, the folding enthalpy in series [2] was -8.61 kcal/mol.
GATCTATTGCTAGATC ((((((....)))))): the Tm in series [1] turned out to be 40.5 °C. The folding enthalpy in series [2] is -32.8 kcal/mol.
GCATGTCGAAAGACTTGC (((.(((....))).))): the Tm in series [1] stood at 54.6 °C. The folding enthalpy in series [2] is -43.8 kcal/mol.
GTACAGGGAAACCTGTGC (.(((((....))))).): in series [1], the Tm stood at 49.8 °C. Also, the folding enthalpy in series [2] is -20.9 kcal/mol.
The corresponding values for GTAGTGGCGAAAGCCTAC (((..(((....)))))) are 35.4 °C and -11.6 kcal/mol.
The corresponding values for GCTGTGGGAAACTACGGC ((.((.(....).)).)) are 42.6 °C and -31.6 kcal/mol.
On to GGGACCGAAAGGTACCC ((((((....))).))), for which, in series [1], the Tm amounted to 64.1 °C. The folding enthalpy in series [2] was -18.9 kcal/mol.
GATCATTCAGATGATC ((((((....)))))): in series [1], the Tm amounted to 46.9 °C. The folding enthalpy in series [2] is -36.9 kcal/mol.
In the case of GCAGGCGAAAGCCGTGC ((((((....))).))), in series [1], the Tm is 62.8 °C. Further, the folding enthalpy in series [2] was -17.1 kcal/mol.
The corresponding values for GGTAGCGAAAGCTCACC ((((((....))).))) are 48.2 °C and -16.8 kcal/mol.
For GGAGAACGAAAGTTATCC (((.(((....))).))), in that order: 51.6 °C and -37.2 kcal/mol.
Regarding GGGTGTGGAAACGCATCC ((.((.(....).)).)), the Tm in series [1] stood at 41.3 °C. Further, in series [2], the folding enthalpy is -26.3 kcal/mol.
As for CGCCCGGAAACGGCTGCG ((((((....)))..))), the Tm in series [1] amounted to 46.2 °C. Besides, the folding enthalpy in series [2] is -21.1 kcal/mol.
For GGTCTGGGAAACTAGGCC ((.((.(....).)).)), the Tm in series [1] was found to be 41.2 °C. In addition, the folding enthalpy in series [2] is -33.4 kcal/mol.
The corresponding values for GGATTCGCGAAAGCGTCC (((..(((....)))))) are 29.5 °C and -10.7 kcal/mol.
As to GACCGCGAAAGCGTCGTC ((((((....)))..))), the Tm in series [1] worked out at 53.1 °C. Moreover, the folding enthalpy in series [2] was -13.5 kcal/mol.
The corresponding values for GCTGAACGAAAGTTAAGC (((.(((....))).))) are 50.6 °C and -31.4 kcal/mol.
For GGCGGCGAAAGCCCGGCC ((((((....)))..))), the Tm in series [1] came to 61.5 °C. Also, in series [2], the folding enthalpy was -17.7 kcal/mol.
Consider GCAAGGCGAAAGCTTGGC ((.(.((....)).).)), for which the Tm in series [1] stood at 44 °C. In series [2], the folding enthalpy was -17.9 kcal/mol.
For GATCCAAACCTGGATC ((((((....)))))), in that order: 49.8 °C and -40.8 kcal/mol.
Consider GTTTGCGGAAACGTAAGC (.((.((....)).)).), for which, in series [1], the Tm stood at 33 °C. Also, the folding enthalpy in series [2] is -22 kcal/mol.
On to GCTCACGAAAGTGGTAGC ((((((....)))..))), for which the Tm in series [1] worked out at 44.7 °C. The folding enthalpy in series [2] was -19.7 kcal/mol.
For GGTCTTCGAAAGAACACC (((.(((....))).))), in that order: 32.6 °C and -26.6 kcal/mol.
The corresponding values for GTTGCGGGAAACCGCAGC (.(((((....))))).) are 56.4 °C and -14.2 kcal/mol.
Consider GTGATTGGAAACAACCAC (((.(((....))).))), for which the Tm in series [1] is 37.5 °C. The folding enthalpy in series [2] is -31.3 kcal/mol.
The corresponding values for GACCGGGGAAACCCGACC (..((((....))))..) are 30 °C and -11.4 kcal/mol.
For ATAGTGAAAACTAT (((((....))))), in that order: 30.4 °C and -12.8 kcal/mol.
Turning to GACTTGGGAAACCAAGCC (.(((((....))))).), the Tm in series [1] stood at 41.8 °C. In series [2], the folding enthalpy is -19.1 kcal/mol.
GATCCGAGTCGGATC ((((((...)))))): the Tm in series [1] turned out to be 59.5 °C. Further, the folding enthalpy in series [2] is -35 kcal/mol.
For GCGTCGCGAAAGCGCAGC ((..(((....)))..)), the Tm in series [1] came out at 57.5 °C. For the same sequence, the folding enthalpy in series [2] is -19.9 kcal/mol.
For GATCTTCTAAAGATC ((((((...)))))), the Tm in series [1] stood at 42.9 °C. The folding enthalpy in series [2] is -30.9 kcal/mol.
On to GCCCTGGCGAAAGCCGGC (((..(((....)))))), for which the Tm in series [1] was found to be 52 °C. In addition, the folding enthalpy in series [2] was -11.1 kcal/mol.
For the sequence GCATGACGAAAGTCTTGC (((.(((....))).))), the Tm in series [1] was 57.5 °C. Besides, the folding enthalpy in series [2] is -38.3 kcal/mol.
For the sequence GCCGGGCGAAAGCGGGGC (((..((....))..))), the Tm in series [1] is 63.3 °C. Moreover, in series [2], the folding enthalpy was -22.9 kcal/mol.
For GATCAAATCGTTGATC ((((((....)))))), in that order: 42.4 °C and -30.6 kcal/mol.
